MIC, ED50 and AUC data for six compounds are collected here from ChEMBL document CHEMBL1128288, “7-Azetidinylquinolones as antibacterial agents. 3. Synthesis, properties and structure-activity relationships of the stereoisomers containing a 7-(3-amino-2-methyl-1-azetidinyl) moiety” (J Med Chem, 1995).

Molecules are shown by their SMILES. In brackets after ≈: the same amount, converted by molar mass.

The test system of one data set is Bacillus subtilis. Nature of the data set: In vitro antibacterial activity measured as minimum inhibitory concentration was evaluated on Bacillus subtilis ATCC 6633(Bs). The data set is classed as functional. A digest of the protocol:
(§1)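 Serial 2-fold agar dilution in Mueller Hinton medium, run side by side with reference quinolones. Inoculum 10^5 cfu/mL; compound range 0.007–16 µg/mL.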

For data set [1], the system named is Staphylococcus aureus. Nature of the data set: In vivo efficacy as ED50 against Staphylococcus aureus HS-93 by oral administration in mice. The data set is classed as functional. The note with it: Staphylococcus aureus, po; read-out: ED50. A digest of the protocol:
(§2)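 Mice, 4 groups of 10, infected intraperitoneally with slightly more than the LD100 of the organism. A single oral dose was given immediately after infection, with four doses (one per group) chosen from in vitro activity. Survival was scored after one week. ED50 (total dose, mg/kg, protecting 50%) was interpolated among group survival rates.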

The next data set relates to Enterobacter cloacae. Nature of the data set: In vitro antibacterial activity measured as minimum inhibitory concentration, was evaluated on Enterobacter cloacae ATCC 23355 (Ecl). It is filed as functional.
The next data set deals with Morganella morganii. Nature of the data set: In vitro antibacterial activity measured as minimum inhibitory concentration was evaluated on morganella morganii ATCC 8019 (Mm). It is filed as functional. A digest of the protocol:
as §1

The test system of the next data set is Enterococcus faecalis. Nature of the data set: In vitro antibacterial activity measured as minimum inhibitory concentration was evaluated on Streptococcus faecalis ATCC 10541 (Sf). The data set is classed as functional. The gist of the method:
as §1

Data set [2] deals with Staphylococcus epidermidis. Nature of the data set: In vitro antibacterial activity measured as minimum inhibitory concentration was evaluated on Staphylococcus epidermidis ATCC 155-1 (Se). The data set is classed as functional. The gist of the method: as §1
In data set [3] the test system is Pseudomonas aeruginosa. Put plainly: In vivo efficacy as ED50 against Pseudomonas aeruginosa HS-116 by oral administration in mice. The data set is classed as functional. A digest of the protocol:
as §2

In another data set the test system is Bacillus cereus. Put plainly: In vitro antibacterial activity measured as minimum inhibitory concentration was evaluated on Bacillus cereus ATCC 11778 (Bc). It is filed as functional. The gist of the method: as §1
Data set [4] has as its system Staphylococcus aureus. Nature of the data set: In vitro antibacterial activity measured as minimum inhibitory concentration was evaluated on Staphylococcus aureus ATCC 25178 (Sa). It is filed as functional. The gist of the method:
as §1

The test system of a further data set is Klebsiella pneumoniae. Put plainly: In vitro antibacterial activity measured as minimum inhibitory concentration was evaluated on klebsiella pneumoniae ATCC 10031 (Kp). It is filed as functional. The gist of the method:
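Serial 2-fold agar dilution in Mueller Hinton medium, run side by side with reference quinolones.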

The conditions of data set [5]: mouse, in vivo, po, 50 mg/kg.
A further data set has as its system Proteus vulgaris. Put plainly: In vitro antibacterial activity measured as minimum inhibitory concentration was evaluated on proteus vulgaris ATCC 8427 (Pv). The data set is classed as functional. The gist of the method:
as §1

Data set [6] has as its system Escherichia coli. Put plainly: In vitro antibacterial activity measured as minimum inhibitory concentration, was evaluated on Escherichia coli ATCC 23559(Ec). The data set is classed as functional. A digest of the protocol: as §1
In data set [7] the test system is Escherichia coli. Put plainly: In vivo efficacy as ED50 against Escherichia coli HM-42 by oral administration in mice. The data set is classed as functional. The gist of the method: as §2
In data set [8] the test system is Pseudomonas aeruginosa. Nature of the data set: In vitro antibacterial activity measured as minimum inhibitory concentration was evaluated on Pseudomonas aeruginosa ATCC 10145 (Pa). It is filed as functional. A digest of the protocol:
as §1

Where [9] appears, read: Bacillus subtilis, ATCC 6633, read-out: MIC.
Setting [10] is: Enterobacter cloacae, ATCC 23355, read-out: MIC.
The mark [11] stands for this setting: Morganella morganii, ATCC 8019, read-out: MIC.
[12] abbreviates: Enterococcus faecalis, ATCC 10541, read-out: MIC.
Where [13] appears, read: Staphylococcus epidermidis, ATCC 155-1, read-out: MIC.
The mark [14] stands for this setting: Pseudomonas aeruginosa, po, read-out: ED50.
Where [15] appears, read: Bacillus cereus, ATCC 11778, read-out: MIC.
Where [16] appears, read: Staphylococcus aureus, ATCC 25178, read-out: MIC.
[17] abbreviates: Klebsiella pneumoniae, ATCC 10031, read-out: MIC.
[18] abbreviates: Proteus vulgaris, ATCC 8427, read-out: MIC.
The mark [19] stands for this setting: Escherichia coli, ATCC 23559, read-out: MIC.
Where [20] appears, read: Escherichia coli, po, read-out: ED50.
[21] abbreviates: Pseudomonas aeruginosa, ATCC 10145, read-out: MIC.

Turning to `C[C@H]1[C@H](N)CN1c1c(F)cc2c(=O)c(C(=O)O)cn(C3CC3)c2c1Cl` (single isomer, unassigned), the minimum inhibitory concentration (MIC) (in the data set with Bacillus subtilis (setting [9]); in the data set on Enterobacter cloacae (setting [10]); in the data set with Morganella morganii (setting [11]); in the data set on Enterococcus faecalis (setting [12]); in [2] (setting [13]); with Bacillus cereus (setting [15])) was 0.015 µg/mL (≈ 0.041 µM) in each case. The minimum inhibitory concentration (MIC) in the data set with Staphylococcus aureus [4] (setting [16]), with Klebsiella pneumoniae (setting [17]), in the data set on Proteus vulgaris (setting [18]) and in the data set on Escherichia coli [6] (setting [19]) was 0.015 µg/mL (≈ 0.041 µM) in each case. The 50% effective dose (ED50) in the data set with Staphylococcus aureus [1] stood at 3.6 mg/kg; in the data set with Pseudomonas aeruginosa [3] (setting [14]) it was 36 mg/kg; in the data set on Escherichia coli [7] (setting [20]), 2.1 mg/kg. Also, the AUC in data set [5] stood at 5200 ng·h/mL.
Consider `C[C@H]1[C@H](N)CN1c1nc2c(cc1F)c(=O)c(C(=O)O)cn2-c1ccc(F)cc1F` (single isomer, unassigned), for which the MIC with Bacillus subtilis (setting [9]) came to 0.015 µg/mL (≈ 0.0371 µM); in the data set on Enterobacter cloacae (setting [10]), 0.06 µg/mL (≈ 0.148 µM); in the data set on Enterococcus faecalis (setting [12]), 0.5 µg/mL (≈ 1.24 µM); in [2] (setting [13]), 0.12 µg/mL (≈ 0.297 µM); in the data set with Pseudomonas aeruginosa [8] (setting [21]), 0.5 µg/mL (≈ 1.24 µM); in the data set with Bacillus cereus (setting [15]) it was 0.06 µg/mL (≈ 0.148 µM). For the same compound, the MIC with Staphylococcus aureus [4] (setting [16]) is 0.06 µg/mL (≈ 0.148 µM); in the data set with Klebsiella pneumoniae (setting [17]), 0.015 µg/mL (≈ 0.0371 µM); in the data set with Proteus vulgaris (setting [18]), 0.5 µg/mL (≈ 1.24 µM); with Escherichia coli [6] (setting [19]), 0.06 µg/mL (≈ 0.148 µM). The ED50 with Staphylococcus aureus [1] is 6.6 mg/kg; in the data set on Pseudomonas aeruginosa [3] (setting [14]) it was 156 mg/kg; with Escherichia coli [7] (setting [20]), 4.2 mg/kg. In data set [5], this compound showed an AUC of 38200 ng·h/mL.
Regarding `C[C@H]1[C@H](N)CN1c1cc2c(cc1F)c(=O)c(C(=O)O)cn2C1CC1` (single isomer, unassigned), the MIC in the data set with Bacillus subtilis (setting [9]) is 0.015 µg/mL (≈ 0.0453 µM); in the data set on Enterobacter cloacae (setting [10]) it was 0.015 µg/mL (≈ 0.0453 µM); in the data set with Morganella morganii (setting [11]), 0.015 µg/mL (≈ 0.0453 µM); in the data set with Enterococcus faecalis (setting [12]), 0.12 µg/mL (≈ 0.362 µM); in data set [2] (setting [13]), 0.06 µg/mL (≈ 0.181 µM); with Pseudomonas aeruginosa [8] (setting [21]) it was 0.12 µg/mL (≈ 0.362 µM). Besides, the minimum inhibitory concentration (MIC) in the data set on Bacillus cereus (setting [15]) came out at 0.015 µg/mL (≈ 0.0453 µM); in the data set on Staphylococcus aureus [4] (setting [16]), 0.06 µg/mL (≈ 0.181 µM); with Klebsiella pneumoniae (setting [17]), 0.015 µg/mL (≈ 0.0453 µM); in the data set with Escherichia coli [6] (setting [19]) it was 0.015 µg/mL (≈ 0.0453 µM). The median effective dose (ED50) with Staphylococcus aureus [1] was determined as 17 mg/kg; in the data set on Pseudomonas aeruginosa [3] (setting [14]) it was 100 mg/kg; with Escherichia coli [7] (setting [20]) it was 2.9 mg/kg. Further, in [5], the AUC was 4000 ng·h/mL.
As for `CC1C(N)CN1c1c(F)cc2c(=O)c(C(=O)O)cn3c2c1OC[C@@H]3C` (single isomer, unassigned), the minimal inhibitory concentration (MIC) stood at 0.015 µg/mL (≈ 0.0432 µM) with Bacillus subtilis (setting [9]); 0.015 µg/mL (≈ 0.0432 µM) in the data set with Enterobacter cloacae (setting [10]); 0.015 µg/mL (≈ 0.0432 µM) with Morganella morganii (setting [11]); 0.12 µg/mL (≈ 0.345 µM) in the data set on Enterococcus faecalis (setting [12]); 0.015 µg/mL (≈ 0.0432 µM) in [2] (setting [13]); 0.25 µg/mL (≈ 0.72 µM) with Pseudomonas aeruginosa [8] (setting [21]). The minimal inhibitory concentration (MIC) with Bacillus cereus (setting [15]) turned out to be 0.06 µg/mL (≈ 0.173 µM); with Staphylococcus aureus [4] (setting [16]), 0.015 µg/mL (≈ 0.0432 µM); in the data set with Klebsiella pneumoniae (setting [17]) it was 0.015 µg/mL (≈ 0.0432 µM); with Proteus vulgaris (setting [18]) it was 0.06 µg/mL (≈ 0.173 µM); in the data set on Escherichia coli [6] (setting [19]), 0.015 µg/mL (≈ 0.0432 µM). The ED50 in the data set on Staphylococcus aureus [1] came out at 6.9 mg/kg; with Pseudomonas aeruginosa [3] (setting [14]), 26 mg/kg; in the data set with Escherichia coli [7] (setting [20]), 5.9 mg/kg. For the same compound, the AUC in [5] stood at 2300 ng·h/mL.
Take `C[C@@H]1[C@@H](N)CN1c1c(F)cc2c(=O)c(C(=O)O)cn(C3CC3)c2c1F` (stereo in doubt; 22b): the MIC with Bacillus subtilis came to 0.12 µg/mL (≈ 0.344 µM); in the data set with Enterobacter cloacae it was 0.25 µg/mL (≈ 0.716 µM); in the data set on Morganella morganii it was 0.25 µg/mL (≈ 0.716 µM); in the data set on Enterococcus faecalis, 2 µg/mL (≈ 5.73 µM); in data set [2] it was 0.25 µg/mL (≈ 0.716 µM); in the data set on Pseudomonas aeruginosa [8], 4 µg/mL (≈ 11.5 µM). The MIC against Bacillus cereus came to 0.5 µg/mL (≈ 1.43 µM); against Staphylococcus aureus [4], 0.25 µg/mL (≈ 0.716 µM); against Klebsiella pneumoniae it was 0.12 µg/mL (≈ 0.344 µM); in the data set with Proteus vulgaris it was 0.5 µg/mL (≈ 1.43 µM); against Escherichia coli [6], 0.25 µg/mL (≈ 0.716 µM). Besides, the 50% effective dose (ED50) came out at 12.2 mg/kg in the data set on Staphylococcus aureus [1], 65 mg/kg in the data set with Pseudomonas aeruginosa [3] and 10.2 mg/kg in the data set on Escherichia coli [7]. In [5], this compound came in with an AUC of 13600 ng·h/mL.
As to `C[C@H]1COc2c(N3CCN(C)CC3)c(F)cc3c(=O)c(C(=O)O)cn1c23.C[C@H]1COc2c(N3CCN(C)CC3)c(F)cc3c(=O)c(C(=O)O)cn1c23.O` [LEVOFLOXACIN], the minimum inhibitory concentration (MIC) was 0.03 µg/mL in the data set with Bacillus subtilis (setting [9]); 0.03 µg/mL in the data set on Enterobacter cloacae (setting [10]); 0.03 µg/mL with Morganella morganii (setting [11]); 0.25 µg/mL in the data set on Enterococcus faecalis (setting [12]); 0.12 µg/mL in data set [2] (setting [13]); 0.5 µg/mL in the data set with Pseudomonas aeruginosa [8] (setting [21]). Moreover, the MIC in the data set on Bacillus cereus (setting [15]) was 0.25 µg/mL; with Staphylococcus aureus [4] (setting [16]), 0.25 µg/mL; in the data set on Klebsiella pneumoniae (setting [17]), 0.03 µg/mL; with Proteus vulgaris (setting [18]) it was 0.5 µg/mL. Further, the values for the ED50 in the data set on Staphylococcus aureus [1], in the data set on Pseudomonas aeruginosa [3] (setting [14]) and in the data set on Escherichia coli [7] (setting [20]) were 14 mg/kg, 109 mg/kg and 5 mg/kg, respectively. Moreover, in [5], the AUC is 10200 ng·h/mL.
